# Source: ChEMBL document CHEMBL4373713, “Effect of 1-Deoxynojirimycin Isolated from Mulberry Leaves on Glucose Metabolism and Gut Microbiota in a Streptozotocin-Induced Diabetic Mouse Model” (J Nat Prod, 2019)
# The source made the active and inactive calls. The rule behind the calls is not given here.
# How the values were obtained:
# Format in all cases: functional, organism-based
# Mus musculus [1] = assay: Antidiabetic activity in STZ-induced Kunming mouse model of diabetes assessed as decrease in Ruminococcus level in feces at 31.25 to 125 mg/kg, po administered QD administered via gavage for 4 weeks by 16S rDNA based DNA sequencing analysis
# Mus musculus [2] = assay: Antidiabetic activity in STZ-induced Kunming mouse model of diabetes assessed as increase in Alistipes level in feces at 31.25 to 125 mg/kg, po administered QD administered via gavage for 4 weeks by 16S rDNA based DNA sequencing analysis
# Mus musculus [3] = assay: Antidiabetic activity in po dosed STZ-induced Kunming mouse model of diabetes assessed as reduction in fasting serum insulin level administered QD administered via gavage for 4 weeks
# Summary of the method: (§1)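 Fasting serum insulin was measured by commercial kit on plasma from orbital-sinus blood taken after an overnight fast at day 28. HOMA-IR was derived to assess insulin sensitivity. Diabetic mice were gavaged daily at 31.25–125 mg/kg. Mean ± SD, Duncan's test.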
# Mus musculus [4] = assay: Antidiabetic activity in po dosed STZ-induced Kunming mouse model of diabetes assessed as increase in IR phosphorylation at (Tyr 999 residues) expression in liver administered QD administered via gavage for 4 weeks by Western blot analysis
# Summary of the method: (§2)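 Livers from diabetic mice after 28 days of daily gavage (31.25–125 mg/kg) were homogenized and spun at 14 000g, 4 °C. Proteins were run on 10% SDS-PAGE and transferred to PVDF, then blocked in 5% milk for 1 h. Primary antibodies (GK, PK, PFK, PCB, PEPCK, FBPase, G-6-Pase, p-IR Tyr999, p-IRS-1 Ser307) were applied for 1 h at 25 °C, followed by HRP anti-rabbit IgG and ECL detection. Mean ± SD, Duncan's test.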
# Mus musculus [5] = assay: Antidiabetic activity in STZ-induced Kunming mouse model of diabetes assessed as decrease in Prevo-tellaceae UCG-001 level in feces at 62.5 to 125 mg/kg, po administered QD administered via gavage for 4 weeks by 16S rDNA based DNA sequencing analysis
# Mus musculus [6] = assay: Antidiabetic activity in STZ-induced Kunming mouse model of diabetes assessed as decrease in Escherichia-Shigella level in feces at 31.25 to 125 mg/kg, po administered QD administered via gavage for 4 weeks by 16S rDNA based Illumina sequencing method
# Mus musculus [7] = assay: Antidiabetic activity in STZ-induced Kunming mouse model of diabetes assessed as decrease in LDL-C level at 62.5 to 125 m/kg, po administered QD administered via gavage for 4 weeks
# Summary of the method: (§3)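 STZ/high-fat-diet diabetic Kunming mice (n=10/group) were gavaged daily for 28 days at 31.25–125 mg/kg. After an overnight fast, orbital-sinus blood was taken and plasma was spun at 1000g, 4 °C. TC, TG and HDL-C were measured by kit. LDL-C was calculated by Friedewald: TC − (HDL-C + TG/2.2), with TG below 4.5 mmol/L. Data are mean ± SD, Duncan's test.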
# Mus musculus [8] = assay: Antidiabetic activity in STZ-induced Kunming mouse model of diabetes assessed as reduction in TG level at 31.25 to 125 m/kg, po administered QD administered via gavage for 4 weeks; summary of the method: as §3
# Mus musculus [9] = assay: Antidiabetic activity in po dosed STZ-induced Kunming mouse model of diabetes assessed as reduction in HOMA-IR index level administered QD administered via gavage for 4 weeks; summary of the method: as §1
# Mus musculus [10] = assay: Antidiabetic activity in STZ-induced Kunming mouse model of diabetes assessed as increase in Lachnospiraceae level in feces at 31.25 to 125 mg/kg, po administered QD administered via gavage for 4 weeks by 16S rDNA based DNA sequencing analysis
# Mus musculus [11] = assay: Antidiabetic activity in STZ-induced Kunming mouse model of diabetes assessed as increase in PFK expression level in liver at 125 m/kg, po administered QD administered via gavage for 4 weeks by Western blot analysis; summary of the method: as §2
# Mus musculus [12] = assay: Antidiabetic activity in STZ-induced Kunming mouse model of diabetes assessed as down regulation of PCB expression level in liver at 62.5 to 125 m/kg, po administered QD administered via gavage for 4 weeks by Western blot analysis; summary of the method: as §2
# Mus musculus [13] = assay: Antidiabetic activity in po dosed STZ-induced Kunming mouse model of diabetes assessed as reduction in fasting serum glucose level administered QD administered via gavage for 4 weeks and measured 2 weeks during compound dosing
# Summary of the method: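 Fasting serum glucose was taken from the tail tip on days 0, 7, 14, 21 and 28 in STZ (35 mg/kg i.p.)/high-fat-diet Kunming mice. Mice were gavaged once daily at 31.25, 62.5 or 125 mg/kg in 0.5 mL, n=10 per group.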
# Mus musculus [14] = assay: Antidiabetic activity in STZ-induced Kunming mouse model of diabetes assessed as increase in glucose tolerance 31.25 to 125 mg/kg, po administered QD administered via gavage for 4 weeks and measured on day 26 followed by glucose challenge after 30 mins during compound dosing by OGTT
# Summary of the method: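 On treatment day 26, after a 12 h fast, diabetic mice received oral glucose at 2.0 g/kg. Tail-tip blood glucose was read at 0, 30, 60, 90 and 120 min. Daily gavage dosing was 31.25–125 mg/kg, n=10 per group.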
# Mus musculus [15] = assay: Antidiabetic activity in STZ-induced Kunming mouse model of diabetes assessed as increase in Lackno-spiraceae NK4A136 level in feces at 31.25 to 125 mg/kg, po administered QD administered via gavage for 4 weeks by 16S rDNA based Illumina sequencing method
# Mus musculus [16] = assay: Antidiabetic activity in STZ-induced Kunming mouse model of diabetes assessed as decrease in Klebsiella level in feces at 62.5 to 125 mg/kg, po administered QD administered via gavage for 4 weeks by 16S rDNA based DNA sequencing analysis
# Mus musculus [17] = assay: Antidiabetic activity in STZ-induced Kunming mouse model of diabetes assessed as increase in HDL-C level at 31.25 to 125 m/kg, po administered QD administered via gavage for 4 weeks; summary of the method: as §3
# Mus musculus [18] = assay: Antidiabetic activity in STZ-induced Kunming mouse model of diabetes assessed as down regulation of glucose-6-phosphatase expression level in liver at 62.5 to 125 m/kg, po administered QD administered via gavage for 4 weeks by Western blot analysis; summary of the method: as §2
# Mus musculus [19] = assay: Antidiabetic activity in STZ-induced Kunming mouse model of diabetes assessed as decrease in TC level at 125 m/kg, po administered QD administered via gavage for 4 weeks; summary of the method: as §3
# Mus musculus [20] = assay: Antidiabetic activity in STZ-induced Kunming mouse model of diabetes assessed as increase in Oscillibacter level in feces at 31.25 to 125 mg/kg, po administered QD administered via gavage for 4 weeks by 16S rDNA based Illumina sequencing method
structure (smiles),measurement,setting,value
OC[C@H]1NC[C@H](O)[C@@H](O)[C@@H]1O,Activity,Mus musculus [1],Active
same,Activity,Mus musculus [2],Active
same,Activity,Mus musculus [3],Dose-dependent effect
same,Activity,Mus musculus [4],Dose-dependent effect
same,Activity,Mus musculus [5],Active
same,Activity,Mus musculus [6],inactive
same,Activity,Mus musculus [7],Active
same,Activity,Mus musculus [8],Active
same,Activity,Mus musculus [9],Dose-dependent effect
same,Activity,Mus musculus [10],Active
same,Activity,Mus musculus [11],Active
same,Activity,Mus musculus [12],Active
same,Activity,Mus musculus [13],Dose-dependent effect
same,Activity,Mus musculus [14],Active
same,Activity,Mus musculus [15],Active
same,Activity,Mus musculus [16],Active
same,Activity,Mus musculus [17],Active
same,Activity,Mus musculus [18],Active
same,Activity,Mus musculus [19],Active
same,Activity,Mus musculus [20],Active
